# Published values from different studies.
# Compare with care: the assays were run in different laboratories.
Structure (SMILES),cell line,observed,mode,method,time,endpoint,result
c1ccc2c(NCCCCCCNc3c4ccccc4nc4ccccc34)c3ccccc3nc2c1,MDA-MB-468,cell growth or viability,,MTT,,IC50,96 nM
COc1cccc2c1C(=O)c1c(O)c3c(c(O)c1C2=O)C[C@@](O)(C(=O)CO)C[C@@H]3O[C@H]1C[C@H](N)[C@H](O)[C@H](C)O1,C6,cell growth or viability,,SRB,72 h,IC50,500 nM
COc1ccc2c(c1)c(C(=O)C(=O)NCCc1c[nH]c3ccccc13)cn2Cc1ccc(Cl)cc1,C4-2,cell growth or viability,,MTT,,IC50,> 100000 nM
CC(C)[C@@H]1NC(=O)[C@H](C)OC(=O)[C@@H](C(C)C)NC(=O)[C@@H](C(C)C)OC(=O)[C@H](C(C)C)NC(=O)[C@H](C)OC(=O)[C@@H](C(C)C)NC(=O)[C@@H](C(C)C)OC(=O)[C@H](C(C)C)NC(=O)[C@H](C)OC(=O)[C@@H](C(C)C)NC(=O)[C@@H](C(C)C)OC1=O,C6,cell growth or viability,,SRB,,IC50,24 nM
CCn1cc(C(=O)C(=O)NCCc2c[nH]c3ccccc23)c2ccccc21,C4-2,cell growth or viability,,MTT,,IC50,> 100000 nM
Cc1c2cnccc2c(C)c2c1c1ccccc1n2CCCCCCNCc1ccccc1,MDA-MB-468,cell growth or viability,,MTT,,IC50,720 nM
O=C(NCCc1c[nH]c2ccccc12)C(=O)c1cn(Cc2ccc(Cl)cc2)c2ccc(F)cc12,C4-2,cell growth or viability,,MTT,,IC50,> 100000 nM
O=C(O)C(Cl)Cl,BCPAP,cell growth or viability,,MTT,72 h,IC50,> 50000 nM
c1ccc([C@@H]2C[C@H]2NC2CCNCC2)cc1,MV4-11,cell growth or viability,,resazurin,96 h,EC50,0.48 nM
Cn1cncc1[C@@](N)(c1ccc(Cl)cc1)c1ccc2c(c1)c(-c1cccc(Cl)c1)cc(=O)n2C,HN-6,cell growth or viability,,,72 h,IC50,2270 nM
COc1cc(O)c2c(=O)c(OC)c(-c3ccc(O)cc3)oc2c1,RBL-2H3,degranulation,inhibitor,,,IC50,80400 nM
